In general, Kd refers to a measure of binding affinity in units of concentration. Broadly, the MIC is the lowest concentration found to suppress growth.

Converted amounts (≈) assume the structure as drawn.

The text below walks through data of ChEMBL document CHEMBL1671727, “Expression, purification, and characterization of Aspergillus fumigatus sterol 14-alpha demethylase (CYP51) isoenzymes A and B” (Antimicrob Agents Chemother, 2010).

Experiment [1] concerns the target T1, Sterol 14-alpha demethylase cyp51A (Neosartorya fumigata (strain ATCC MYA-4609 / Af293 / CBS 101355 / FGSCA1100) (Aspergillus fumigatus), UniProt Q4WNT5).
T1 sequence (Q4WNT5 whole entry): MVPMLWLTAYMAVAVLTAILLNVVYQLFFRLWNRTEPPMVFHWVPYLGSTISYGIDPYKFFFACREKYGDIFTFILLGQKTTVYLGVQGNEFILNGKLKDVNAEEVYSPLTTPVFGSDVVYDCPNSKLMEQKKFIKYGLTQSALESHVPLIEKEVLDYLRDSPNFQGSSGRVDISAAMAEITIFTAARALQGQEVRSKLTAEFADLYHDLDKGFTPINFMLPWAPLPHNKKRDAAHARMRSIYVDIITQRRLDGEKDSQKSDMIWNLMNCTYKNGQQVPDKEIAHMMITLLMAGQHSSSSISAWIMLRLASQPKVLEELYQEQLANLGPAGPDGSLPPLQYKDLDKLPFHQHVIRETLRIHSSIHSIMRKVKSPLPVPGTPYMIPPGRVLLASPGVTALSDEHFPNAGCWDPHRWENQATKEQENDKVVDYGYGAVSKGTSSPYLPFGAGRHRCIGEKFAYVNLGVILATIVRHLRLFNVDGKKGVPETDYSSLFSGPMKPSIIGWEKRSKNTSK
Description: Binding affinity to Aspergillus fumigatus AF293 sterol 14-alpha demethylase isoenzyme A expressed in Escherichia coli. Put shortly:
(§1)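 His-tagged CYP51 (Af293 sequence, codon-optimised, E. coli-expressed), cholate-solubilised and Ni-NTA purified, at 1 μM in 0.1 M Tris-HCl pH 8.1 with 25% glycerol. Azole (0.05 mg/ml DMSO stock) titrated in split 4.5 mm cuvettes, with DMSO added to the reference. Difference spectra were read at 500–350 nm. Peak-to-trough change was plotted against concentration. Kd came from Morrison (tight binding), Michaelis-Menten or Hill fits.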

For experiment [2], the target named is T2, 14-alpha sterol demethylase (Neosartorya fumigata (Aspergillus fumigatus), UniProt Q96W81).
T2 sequence (Q96W81 whole entry): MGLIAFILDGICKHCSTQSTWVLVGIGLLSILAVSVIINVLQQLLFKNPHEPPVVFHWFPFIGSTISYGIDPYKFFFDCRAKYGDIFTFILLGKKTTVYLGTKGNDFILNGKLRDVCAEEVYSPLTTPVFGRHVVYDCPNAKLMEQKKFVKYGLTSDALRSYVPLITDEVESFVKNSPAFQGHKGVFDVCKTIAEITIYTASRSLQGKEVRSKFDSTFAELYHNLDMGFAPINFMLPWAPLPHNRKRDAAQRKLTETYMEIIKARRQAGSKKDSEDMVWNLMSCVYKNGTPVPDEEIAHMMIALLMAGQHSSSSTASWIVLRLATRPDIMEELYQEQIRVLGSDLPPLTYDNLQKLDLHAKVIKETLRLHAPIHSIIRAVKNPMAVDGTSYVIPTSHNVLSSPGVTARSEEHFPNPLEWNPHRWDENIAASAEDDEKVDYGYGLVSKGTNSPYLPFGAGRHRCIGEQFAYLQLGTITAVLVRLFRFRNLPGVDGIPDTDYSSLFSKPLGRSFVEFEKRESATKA
Description: Binding affinity to Aspergillus fumigatus AF293 sterol 14-alpha demethylase isoenzyme B expressed in Escherichia coli assessed as tight binding affinity constant. Put shortly:
as §1

Experiment [3] relates to Aspergillus fumigatus. Put plainly: Antimicrobial activity against sterol 14-alpha demethylase isoenzyme A-deficient Aspergillus fumigatus CEA10. Format: functional.
The test system of experiment [4] is Aspergillus fumigatus. Description: Antimicrobial activity against sterol 14-alpha demethylase isoenzyme B-deficient Aspergillus fumigatus CEA10. Format: functional.
Experiment [5] relates to Aspergillus fumigatus. Description: Antimicrobial activity against Aspergillus fumigatus CEA10. Format: functional.
Experiment [6] has as its system Aspergillus fumigatus. Description: Antimicrobial activity against Aspergillus fumigatus AF293. Format: functional.
Experiment [7] addresses T2, 14-alpha sterol demethylase. Put plainly: Binding affinity to Aspergillus fumigatus AF293 sterol 14-alpha demethylase isoenzyme B expressed in Escherichia coli. Put shortly: as §1
The test system of experiment [8] is Aspergillus fumigatus. Put plainly: Antimicrobial activity against sterol 14-alpha demethylase isoenzyme A-deficient Aspergillus fumigatus CM237. Format: functional.
Experiment [9] relates to Aspergillus fumigatus. Put plainly: Antimicrobial activity against Aspergillus fumigatus CM237. Format: functional.
Experiment [10] can be described thus: Binding affinity to Mycobacterium smegmatis CYP51. More on the design: species or system Mycolicibacterium smegmatis.
Experiment [11] concerns the target Lanosterol 14-alpha demethylase (Candida albicans (strain SC5314 / ATCC MYA-2876) (Yeast), UniProt P10613). Description: Binding affinity to Candida albicans CYP51.

Sequence of Lanosterol 14-alpha demethylase (P10613 whole entry): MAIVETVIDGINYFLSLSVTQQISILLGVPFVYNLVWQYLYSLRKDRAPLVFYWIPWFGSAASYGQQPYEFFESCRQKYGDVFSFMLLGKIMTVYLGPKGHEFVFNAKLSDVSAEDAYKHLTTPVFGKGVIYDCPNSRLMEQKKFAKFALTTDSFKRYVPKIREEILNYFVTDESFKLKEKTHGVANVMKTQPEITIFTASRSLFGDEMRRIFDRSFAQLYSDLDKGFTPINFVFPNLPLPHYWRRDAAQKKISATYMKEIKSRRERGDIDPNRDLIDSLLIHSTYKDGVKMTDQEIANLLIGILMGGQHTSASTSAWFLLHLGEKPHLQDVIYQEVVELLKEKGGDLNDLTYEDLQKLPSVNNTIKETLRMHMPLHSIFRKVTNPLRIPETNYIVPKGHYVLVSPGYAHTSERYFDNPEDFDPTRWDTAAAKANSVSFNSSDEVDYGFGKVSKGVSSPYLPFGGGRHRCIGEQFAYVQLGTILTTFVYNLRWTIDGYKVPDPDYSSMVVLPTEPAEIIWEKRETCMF

On to `Clc1ccccc1C(c1ccccc1)(c1ccccc1)n1ccnc1` [CLOTRIMAZOLE], for which the Kd in experiment [1] was determined as 4790 nM; in experiment [2], 103 nM.
Turning to `CCC(C)n1ncn(-c2ccc(N3CCN(c4ccc(OCC5COC(Cn6cncn6)(c6ccc(Cl)cc6Cl)O5)cc4)CC3)cc2)c1=O` (centres undefined) [ITRACONAZOLE], the values for the Kd in experiment [1] and in experiment [2] were 1010 nM and 31 nM, respectively. The MIC against Aspergillus fumigatus [3] was 0.053 µM; against Aspergillus fumigatus [4], 0.85 µM; in the experiment on Aspergillus fumigatus [5], 0.85 µM; against Aspergillus fumigatus [6], 0.71 µM.
Take `C[C@@H](c1ncncc1F)[C@](O)(Cn1cncn1)c1ccc(F)cc1F` [VORICONAZOLE]: the figures for the dissociation constant Kd in experiment [1], in experiment [7] and in experiment [2] were 3630 nM, 423 nM and 429 nM, respectively. In addition, the values for the minimal inhibitory concentration (MIC) with Aspergillus fumigatus [8], with Aspergillus fumigatus [9] and in the experiment with Aspergillus fumigatus [6] were 0.34 µM (≈ 0.119 µg/mL), 1.49 µM (≈ 0.52 µg/mL) and 0.72 µM, respectively.
For the compound `CC[C@@H]([C@H](C)O)n1ncn(-c2ccc(N3CCN(c4ccc(OC[C@@H]5CO[C@@](Cn6cncn6)(c6ccc(F)cc6F)C5)cc4)CC3)cc2)c1=O` [POSACONAZOLE], the figures for the Kd in experiment [1] and in experiment [2] were 2690 nM and 73 nM, respectively. This compound had an MIC in the experiment on Aspergillus fumigatus [6] of 0.72 µM.
For `OC(Cn1cncn1)(Cn1cncn1)c1ccc(F)cc1F` [FLUCONAZOLE], the dissociation constant (Kd) came to 11900 nM in [1], 19000 nM in [10] and 45 nM in experiment [11]. In addition, the MIC in the experiment with Aspergillus fumigatus [3] (read-out: MIC) is 20 µg/mL; in the experiment on Aspergillus fumigatus [4] (read-out: MIC), over 327 µg/mL; with Aspergillus fumigatus [5] (read-out: MIC), over 327 µg/mL; in the experiment with Aspergillus fumigatus [6] (read-out: MIC), 105 µg/mL.
